# From ChEMBL document CHEMBL4831507, “Development of FABP4/5 inhibitors with potential therapeutic effect on type 2 Diabetes Mellitus” (Eur J Med Chem, 2021)
# Target: T1, Fatty acid-binding protein, adipocyte (Homo sapiens, UniProt P15090)
# Assay: Displacement of 1,8-ANS from FABP4 (unknown origin) incubated for 3 mins by fluorescence based analysis
# How it was run: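 1,8-ANS displacement using purified recombinant FABP3, FABP4 or FABP5. Compound incubated with protein and 1,8-ANS in phosphate buffer for 3 min at room temperature. Fluorescence read at ex 370/em 470 nm. IC50 by nonlinear regression, mean ± SD of three independent experiments.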
# Target sequence in this assay (P15090 whole entry): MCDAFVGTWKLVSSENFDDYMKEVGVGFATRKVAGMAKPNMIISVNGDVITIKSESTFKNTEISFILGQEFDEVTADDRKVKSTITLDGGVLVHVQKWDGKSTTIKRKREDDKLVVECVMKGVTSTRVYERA
row,IC50 [µM],SMILES
1,4.84,O=C(O)c1cc(NS(=O)(=O)c2ccc(-c3ccccc3)c3ccccc23)ccc1F
2,7.68,O=C(O)c1cc(NS(=O)(=O)c2ccc(-c3ccc(F)cc3)c3ccccc23)ccc1F
3,6.45,COc1c(-c2cccc(Cl)c2F)cc(S(=O)(=O)Nc2ccc(F)c(CC(=O)O)c2)c2ccccc12

# Target: T1, Fatty acid-binding protein, adipocyte
# Assay: Displacement of 1,8-ANS from FABP4 (unknown origin) at 25 uM incubated for 3 mins by fluorescence based analysis relative to control
# How it was run: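 Single-concentration percent inhibition in the 1,8-ANS displacement assay with FABP4. Compound incubated with protein and probe in phosphate buffer for 3 min at room temperature; fluorescence read at ex 370/em 470 nm.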
# Target sequence in this assay (P15090 2-132 limits assumed): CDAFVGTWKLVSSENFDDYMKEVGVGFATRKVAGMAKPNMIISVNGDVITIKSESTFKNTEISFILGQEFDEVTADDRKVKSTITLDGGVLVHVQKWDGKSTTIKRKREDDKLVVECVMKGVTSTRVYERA
row,inhibition [%],SMILES
1,82,O=C(O)c1cc(NS(=O)(=O)c2ccc(-c3ccccc3)c3ccccc23)ccc1F
2,80,O=C(O)c1cc(NS(=O)(=O)c2ccc(-c3ccc(F)cc3)c3ccccc23)ccc1F
3,84,COc1c(-c2cccc(Cl)c2F)cc(S(=O)(=O)Nc2ccc(F)c(CC(=O)O)c2)c2ccccc12
